Data on 4 molecules can be found in ChEMBL document CHEMBL3745654, “N-Alkylated arylsulfonamides of (aryloxy)ethyl piperidines: 5-HT(7) receptor selectivity versus multireceptor profile” (Bioorg Med Chem, 2016).

Activity calls are given as the source filed them. The rule behind the calls is not given here.

In series [1] the test system is Mus musculus. Description: Antidepressant-like activity in ip dosed Swiss albino mouse assessed as reduction in immobility time dosed 60 mins before test measured after 6 mins by forced swim test. In kind it is functional. The settings on record: read-out: MED. The essentials:
(§1)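 Male Swiss albino mice (22–26 g), 7–12 per dose. Compounds dissolved in distilled water and given ip 60 min before test. Each mouse placed for 6 min in a glass cylinder with 10 cm of water at 23–25 °C. Immobility (floating with minimal movement) scored over the last 4 min by a blinded observer. One-way ANOVA with Bonferroni.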

Series [2] has as its system Mus musculus. Kind of series: Antidepressant-like activity in Swiss albino mouse assessed as reduction in immobility time at 0.312 to 1.25 mg/kg, ip dosed 60 mins before test measured after 6 mins by forced swim test. In kind it is functional, organism-based. The essentials:
as §1

Series [3] relates to Mus musculus. Kind of series: Toxicity in Swiss albino mouse assessed as effect on spontaneous locomotor activity at 0.312 to 1.25 mg/kg, ip dosed 60 mins before test measured after 2 to 6 mins. In kind it is organism-based. The settings on record: in vivo.
Series [4] concerns Mus musculus. Description: Antidepressant-like activity in Swiss albino mouse assessed as reduction in immobility time at 1.25 to 5 mg/kg, ip dosed 60 mins before test measured after 6 mins by forced swim test. In kind it is functional, organism-based. The essentials: as §1
Series [5] has as its system Mus musculus. Kind of series: Toxicity in Swiss albino mouse assessed as effect on spontaneous locomotor activity at 1.25 to 5 mg/kg, ip dosed 60 mins before test measured after 2 to 6 mins. In kind it is organism-based. The settings on record: in vivo.

For `Cn1cc(S(=O)(=O)N(CC2CC2)C2CCN(CCOc3ccccc3C(C)(C)C)CC2)cn1`, the minimal effective dose with Mus musculus [1] is 1.25 mg/kg.

Consider `CN(C1CCN(CCOc2ccccc2C(C)(C)C)CC1)S(=O)(=O)c1cnn(C)c1`, for which, in the series with Mus musculus [2], the result was Active. Also, in the series on Mus musculus [3], the Activity entry is given as “Non-toxic”.

`Cn1cc(S(=O)(=O)N(CC2CC2)C2CCN(CCOc3ccccc3-c3ccccc3)CC2)cn1`: the minimal effective dose in the series with Mus musculus [1] was 1.25 mg/kg.

With `CN(C1CCN(CCOc2ccccc2-c2ccccc2)CC1)S(=O)(=O)c1cnn(C)c1`, the outcome in the series on Mus musculus [4] was Active. For the same molecule, the Activity result in the series on Mus musculus [5] is recorded as “Non-toxic”.
